# Screens (PubChem BioAssay)
# S1P3 agonist: activates the human S1P3 receptor; AID 373; Q99500; 60,000 tested, 0.1% active; activation, % at 4.5 µM; S1P3 NFAT-BLA reporter cells, agonism, FRET ratio; relative to 1 µM S1P, basal subtracted;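 active = activation above the screen-wide mean plus 3 SD, cut at about 4.5% in these data, passing the limit was not always enough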
#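 Material: Human S1P3 NFAT-BLA reporter CHO cells | Incubation: Overnight plating, 4 h compound 37 °C, 2 h substrate RT | Signal: FRET β-lactamase substrate fluorescence, excitation 405 nm, 460/535 nm emission ratio, background-subtracted | Compound: 4.5 µM final, single dose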
# S1P1 ag-PAM: S1P1 (human) agonism or agonism potentiation. P21453. S1P1 CRE-bla cells, forskolin, beta-lactamase FRET, potentiator mode; S1P1 agonist co-added at EC20, 2 nM; 100% = saturating reference agonist, 0% = basal. activation, % at 9.5 µM. 56,000 tested, 0.57% active. AID 449;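 active = activation above a cutoff set at the mean activation of all tested compounds plus 3 SD, cut at about 54% in these data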;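 note: forskolin at 4 µM as EC80 and the EC20 agonist is SEW2871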
# Target sequence (P21453 whole entry, looked up): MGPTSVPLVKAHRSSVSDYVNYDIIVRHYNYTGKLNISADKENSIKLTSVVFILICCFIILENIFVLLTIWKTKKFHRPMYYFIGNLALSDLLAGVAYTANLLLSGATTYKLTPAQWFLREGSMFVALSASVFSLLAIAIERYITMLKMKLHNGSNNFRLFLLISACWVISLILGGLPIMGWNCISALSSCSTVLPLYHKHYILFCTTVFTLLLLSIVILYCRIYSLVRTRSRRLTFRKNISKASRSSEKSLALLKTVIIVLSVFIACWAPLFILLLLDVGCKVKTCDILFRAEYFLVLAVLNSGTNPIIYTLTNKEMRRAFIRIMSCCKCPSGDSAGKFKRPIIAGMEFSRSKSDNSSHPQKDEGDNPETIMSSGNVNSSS
# 5HT1a antag: blocks the human serotonin 5-HT1a receptor | P08908 | CHO 5-HT1a Ga15 NFAT-bla reporter, antagonist mode | inhibition, % at 10 µM | 62,000 tested, 0.68% active | AID 612;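 active = inhibition above the mean of all tested compounds plus 3 SD, cut at about 43% in these data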;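 note: receptor stimulated by 5-CT agonist at 100 nM near EC80; beta-lactamase reporter measured by ratiometric fluorescence of a cleavable substrate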
# HTR1A agonist: activates the human 5-HT1a serotonin receptor; CHO 5-HT1a Ga15 NFAT-bla reporter, FRET ratio; 0% basal, 100% maximal reference agonist; activation, % at 10 µM; 65,000 tested, 0.56% active;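 active = activation above the screen-wide mean activation plus 3 SD, cut at about 19% in these data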
# HTR1E agonist: activates the human 5-HT1E serotonin receptor; AID 574; activation, % at 6 µM; CHO 5-HT1E Ga15 NFAT-bla reporter, FRET; 0% DMSO wells, 100% control agonist wells; P28566; 65,000 tested, 0.69% active;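 active = activation above a set limit, the screen-wide mean activation plus 3 SD, cut at about 8.5% in these data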
# HTR1E antagonist: blocks the human 5-HT1E serotonin receptor; inhibition, % at 6 µM; AID 571; 65,000 tested, 0.99% active; CHO 5-HT1E Ga15 NFAT-bla reporter, FRET, antagonist;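 active = inhibition above a set limit, the mean inhibition across every tested compound plus 3 SD, cut at about 29% in these data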;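 note: signal is the 460 over 535 nm emission ratio of beta-lactamase substrate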
# Hits are given with their value; n = inactive; x = no result shown. Only some compounds are listed: those with a hit (about 3% of all), similar ones and a draw of the others.
SMILES,S1P3 agonist,S1P1 ag-PAM,5HT1a antag,HTR1A agonist,HTR1E agonist,HTR1E antagonist
CC(Oc1ccccc1Br)C(=O)N1CCc2ccccc21 (configuration not stated),9.9,87.3,n,n,n,n
Cc1ccc(OCc2nc(C#N)c(N3CCN(Cc4ccccc4)CC3)o2)cc1,n,n,49.9,n,n,n
O=C(Nc1ccc(NC(=O)c2ccco2)nc1)c1ccccn1,x,x,n,n,34,n
Cc1nn(-c2ccccc2)c(Cl)c1C(=O)N1CCN(c2ncnc3c2cnn3-c2ccccc2)CC1,n,n,63,n,n,56
CN(C)c1ccc(C2C=C(c3ccc(Cl)cc3OC(F)F)Nc3ncnn32)cc1 (configuration not stated),n,n,n,27.7,n,n
CCOC(=O)C1CCN(c2ncnc3c2cnn3-c2ccccc2)CC1,n,n,n,30,n,n
COC(=O)c1sc(NC(=O)C2CCCCC2C(=O)O)c(C(=O)OC)c1C (configuration not stated),n,x,n,n,n,n
CCOC(=O)c1oc2ccccc2c1NC(=O)COc1cccc(OC)c1,n,n,n,n,n,n
c1ccc(CCn2nnnc2C(c2cccnc2)N2CCN(c3ccccc3)CC2)cc1 (configuration not stated),n,n,n,n,9.9,n
Cn1c(-c2c(N)n(C3CCCC3)c3nc4ccccc4nc23)nc2ccccc21,n,70.8,77.0,n,n,76.8
CCCCn1c(NC(C)CC)nc2c1c(=O)[nH]c(=O)n2C (configuration not stated),n,n,n,n,n,n
COC(=O)c1ccc2c(=O)n(C3CCCCC3)c(SCC#N)nc2c1,n,87.2,n,n,n,n
N#Cc1nc(COc2cccc(Cl)c2)oc1N1CCCC1,n,n,n,23.3,n,n
N#CC1=C(N)OC2=C(C(=O)CCC2)C1c1ccsc1 (configuration not stated),n,n,n,n,n,n
CCOc1cc(C)c(S(=O)(=O)Nc2ccc(Cl)cn2)cc1C,n,n,n,n,27,n
O=C(NC1=NCCS1)c1cc(-c2ccccc2)nn1-c1ccccc1,10.7,n,n,n,n,n
COc1ccc(OC)c(NC(=O)C(CC(=O)O)NCc2ccco2)c1 (configuration not stated),n,n,n,n,n,n
CCOC(=O)c1c(NC(=O)CSc2nnc(-c3cccnc3)o2)sc(C(C)=O)c1C,n,n,n,n,n,30
CCOC(=O)c1oc2ccccc2c1NC(=O)c1ccccc1OC,n,n,48.7,n,n,47.0
COc1ccc2c(c1OC)C(=O)OC2CC(=O)c1ccc(N(C)C)cc1 (configuration not stated),n,n,n,n,n,n
Cc1cccc(OCC(O)Cn2c(=N)n(CCN3CCCCC3)c3ccccc32)c1 (configuration not stated),n,n,68,n,n,n
COc1cccc(OC)c1OCCCCN1CCCC1,n,n,n,n,n,n
CCOC(=O)c1c(C)oc2c1c(C=NCC1CCCO1)c(O)c1ccccc12 (configuration not stated),n,n,64,n,n,31
CCOC(=O)c1c(NC(=O)c2nn(CC)cc2Br)c(C#N)nn1-c1ccccc1,n,n,n,n,n,n
CCOc1ccc(C2c3c(oc4ccccc4c3=O)C(=O)N2c2ccccn2)cc1OC (configuration not stated),n,n,n,n,n,n
SMILES,S1P3 agonist,S1P1 ag-PAM,5HT1a antag,HTR1A agonist,HTR1E agonist,HTR1E antagonist
O=C(CSc1cccc2cccnc12)N1CCCC1,n,n,n,n,n,42
Cc1oc(-c2ccc(Cl)cc2)nc1CN1CCC(C(=O)N2CCc3ccccc3C2)CC1,n,n,n,32,n,n
CCCn1cnc2c(c1=O)c1nc3ccccc3nc1n2Cc1ccccc1OC,n,n,n,n,n,n
CCOC(=O)c1cc(-c2ccc(F)cc2)n(CC(=O)Nc2nccs2)c1C,n,n,n,n,n,n
Nc1nonc1-c1nc2ccccc2n1CC(=O)N1CCCCC1,n,n,n,n,n,n
CCN(CC)c1ccc2c(C)c(CN3CCOCC3)c(=O)oc2c1,n,n,n,23,n,n
Cc1cccc(-n2ncc3c(NCc4ccccc4)ncnc32)c1,n,n,n,n,n,n
CCCCNC(=O)CCn1nc(-c2ccccc2)ccc1=O,n,n,n,n,n,n
CSc1nc2ccc(NC(=O)C3CCCO3)cc2s1 (configuration not stated),n,n,n,n,52,n
COc1ccc(S(=O)(=O)N2CCCCC2)cc1C(C)C,n,n,n,n,34,n
